High-throughput results as filed in PubChem BioAssay.
FXIa inh = factor XIa (human) inhibition | P03951 | purified FXIa, Boc-Glu-Ala-Arg-AMC fluorogenic substrate | inhibition, % at 5 µM | 220,000 compounds, 0.14% hits;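 active = inhibition of at least 40%; inactive = inhibition below 40%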;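 note: fluorescence of freed AMC excited at 355 nm; 0% = enzyme without compound and 100% = no enzyme blank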
KLK5 inh = inhibitors of human kallikrein 5; recombinant hK5, fluorogenic AMC substrate cleavage; inhibition, % at 5 µM; 210,000 compounds, 0.59% hits;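 active = inhibition of 40% or more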;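 note: 0% = enzyme controls without compound and 100% = no-enzyme blanks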
Target sequence (Q9Y337 67-293 limits assumed): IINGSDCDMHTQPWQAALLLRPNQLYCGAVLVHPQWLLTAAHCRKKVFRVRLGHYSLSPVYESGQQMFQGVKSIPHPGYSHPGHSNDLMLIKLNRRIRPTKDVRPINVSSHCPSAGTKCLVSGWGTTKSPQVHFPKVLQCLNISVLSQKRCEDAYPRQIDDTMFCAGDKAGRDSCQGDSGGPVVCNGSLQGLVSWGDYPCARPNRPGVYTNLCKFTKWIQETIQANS
thrombin 1536 = inhibitors of human thrombin; 220,000 compounds, 0.26% hits; inhibition, % at 5 µM; alpha-thrombin, Boc-VPR-AMC fluorogenic substrate cleavage; P00734;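 active = inhibition at or above 40%; inactive = inhibition below 40%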;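 note: 0% = enzyme with no compound and 100% = wells without enzyme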
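Assay system: human alpha-thrombin enzyme. Reagent: Boc-VPR-AMC substrate, 15 µM final. Compound dosing: one concentration per compound, 5 µM, with 0.2% DMSO. Incubation: room-temperature reaction. Technique: AMC fluorescence, 355/460 nm. Measure: % inhibition relative to enzyme controls and enzyme-free blanks.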
FXIIa inh = blocks human coagulation factor XIIa protease activity. P00748. AID 800. 220,000 compounds, 0.3% hits. inhibition, % at 5 µM. purified FXIIa, Boc-QGR-AMC fluorogenic substrate, 2 h; in the data active = inhibition above about 40%;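 note: 0% = enzyme with no compound and 100% = blank without enzyme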
m-calpain inh = inhibitors of pig calpain II. inhibition, % at 16 µM. 220,000 compounds, 0.37% hits. purified calpain II, fluorogenic peptide substrate, 30 min. AID 1236;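 active = inhibition above about 50%, limit read from the data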
* hit, by the source's call; i = inactive; . = no result given. Only some compounds are listed: those with a hit (about 1.4% of all), similar ones and a draw of the others.

SMILES | FXIa inh | KLK5 inh | thrombin 1536 | FXIIa inh | m-calpain inh
CC(O)CN=c1cc(-c2ccccc2)oc2ccc(Cl)cc12 (configuration not stated) | -4 | 68* | 15 | 16 | 21
Cc1cccc(OCCC(=O)Nc2ccc(C)c(S(=O)(=O)N3CCCCC3)c2)c1 | -17 | -6 | -9 | -2 | 55*
COC(=O)c1ccc(NC2CC(=O)N(c3ccccc3C)C2=O)cc1 (configuration not stated) | -1 | 27 | 45* | 31 | 9
COc1ccc(C2/C(=C(\O)c3cc(C)ccc3C)C(=O)C(=O)N2CCN(C)C)cc1OC (configuration not stated) | 1 | -4 | 0 | 12 | 0
COc1ccc2c(c1)oc(=O)c1c3ccccc3[nH]c21 | -2 | -2 | -3 | 5 | -70
CCOC(=O)c1sc(N)c(C#N)c1CSc1nc2ccc(OCC)cc2[nH]1 | -7 | -3 | -15 | -13 | -49
CC(C)N(C(=O)COC(=O)CNC(=O)c1ccc(Br)cc1)c1ccccc1 | 1 | 1 | -14 | 3 | -3
Cc1ccc(C(C#N)c2ccc3c(C(F)(F)F)cc(C(F)(F)F)nc3n2)cc1 (configuration not stated) | -6 | -14 | -3 | -1 | 55*
Nc1nonc1C(=O)NCCNCc1ccccc1OCc1ccccc1F | -1 | -27 | -6 | 10 | 14
Cc1csc(NC(=O)CSc2nsc(SCC(=O)Nc3nc(C)cs3)c2C#N)n1 | 9 | 2 | -6 | 4 | 7
FC(F)C(F)(F)C(F)(F)C(F)(F)c1cc(-c2ccccc2)n[nH]1 | 50* | -11 | 1 | 50* | 40
Cc1ccc(CSCC(=O)Nc2ccc3c(c2)OCO3)cc1 | 17 | 46* | -3 | 26 | -7
COc1ccccc1CNC(=O)/C=C/c1cc2c(cc1Br)OCO2 | 5 | -15 | 0 | 15 | -15
O=C(Nc1ccccc1)c1cccc(-c2nnc(-c3ccccc3)o2)c1 | -3 | -4 | -1 | 4 | -7
Cc1nn(-c2ccccc2)c(Cl)c1CN(C(=O)CCl)c1ccc(Cl)cc1 | 8 | 45* | 19 | 17 | 27
CN(C)c1nc(SCc2ccc(Cl)cc2)nc2c1CCCC2 | -7 | 3 | -3 | -13 | 3
CCOC(=O)c1cc2sccc2n1CC(=O)N1c2ccccc2CC1C (configuration not stated) | 13 | -9 | -10 | 48* | 18
O=C(Nc1nc(-c2ccc(Cl)s2)cs1)c1cccs1 | 91* | 16 | 39 | 73* | 1
O=C(NCc1ccccc1)N1CCn2c(nc3ccccc32)C1 | 6 | -2 | 1 | 19 | -47
CCN(CC)C(=N)/C(C#N)=N/Nc1ccc(C)cc1 | -11 | 42* | -7 | 2 | 1
Cc1ccc(C(=O)N2C(CC(=O)Nc3ccc(Cl)cc3)C(=O)NC3CCCCC32)cc1 (configuration not stated) | -3 | 18 | 50* | 11 | 11
O=C(NNC(=O)c1ccc([N+](=O)[O-])cc1Cl)c1ccncc1 | 1 | -20 | -3 | 12 | -8
C/C(=N\NC(=S)NC1CCCCC1)c1cccc(Br)c1 | -8 | 21 | 51* | -6 | 19
Cc1ccc(NC2=C/C(=N/S(=O)(=O)c3cccs3)c3ccccc3C2=O)cc1C | -4 | -11 | -2 | 5 | 50*
O=C(CNC(=O)c1ccccc1)NCC(=O)OCC(=O)c1ccc(F)cc1 | 20 | 80* | 16 | 31 | 18
SMILES | FXIa inh | KLK5 inh | thrombin 1536 | FXIIa inh | m-calpain inh
O=C(O)CC(Cc1ccc(Cl)cc1)C(=O)Nc1ccc([N+](=O)[O-])cc1 (configuration not stated) | 14 | -3 | -12 | 4 | 69*
COC(=O)c1cccc(N2CCCC2=O)c1 | 32 | 45* | 16 | 25 | 2
COC(=O)c1ccccc1NC(=O)c1cc2nc(C3CC3)cc(C(F)(F)F)n2n1 | -12 | -17 | -3 | 7 | i
CCCCC(=O)Nc1sc2c(c1C(=O)OCC)CCC(C=O)=C2Cl | 7 | -9 | 2 | 11 | -104
Cc1cc(C(=O)CCl)c(C)n1CCc1ccc(Cl)cc1 | 2 | . | -1 | 7 | -15
Cc1nccc2[nH]c(=O)c(C(=O)NC(C)CCc3ccccc3)cc12 (configuration not stated) | -3 | . | -7 | 3 | 9
Cc1cc(C)nc(SCCS(=O)(=O)Cc2ccc(Cl)cc2)n1 | -1 | -12 | -1 | 9 | -10
CCCCC(=O)Nc1ccc(C(=O)c2ccccc2)cc1 | 6 | 12 | 10 | 32 | 53*
